Calls of active or inactive are those of the source.
How the values were obtained:
Format in all cases: functional
Pseudomonas aeruginosa [1] = test: Antimicrobial activity against Pseudomonas aeruginosa ATCC 27853 at 10 ug after 18 hrs by agar-well diffusion assay; conditions: ATCC 27853, 18 h, read-out: IZ
How it was run: (§1)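 Organisms suspended in Mueller Hinton broth, diluted to about 10⁶ cfu/mL, and flood-inoculated onto Mueller Hinton agar, then dried. Samples dissolved in DMSO were added to 5 mm wells cut in the agar. Plates were incubated 18 h at 35 °C, and inhibition zones were measured. Ampicillin was the standard drug, with a DMSO solvent control.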

Staphylococcus aureus [2] = test: Antimicrobial activity against Staphylococcus aureus ATCC […] at 10 ug after 18 hrs by agar-well diffusion assay; conditions: ATCC 25923, 18 h, read-out: IZ; how it was run: as §1
Enterococcus faecalis [3] = test: Antimicrobial activity against Enterococcus faecalis ATCC 29212 at 10 ug after 18 hrs by agar-well diffusion assay; conditions: ATCC 29212, 18 h, read-out: IZ; how it was run: as §1
Escherichia coli [4] = test: Antimicrobial activity against Escherichia […] at 10 ug after 18 hrs by agar-well diffusion assay; conditions: read-out: IZ
How it was run: (§2)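 Bacteria were suspended in Mueller Hinton broth at about 10⁶ cfu/mL and flood-inoculated onto Mueller Hinton agar, then dried. Samples in DMSO went into 5-mm cork-bored wells. Plates were incubated 18 h at 35 °C and the zone of inhibition was read. Ampicillin was the standard, with a DMSO solvent control.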

Candida tropicalis [5] = test: Antimicrobial activity against Candida tropicalis ATCC 13803 at 5 ug after 18 hrs by agar-well diffusion assay
How it was run: (§3)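 Yeasts were suspended in Mueller Hinton broth at about 10⁶ cfu/mL and flood-inoculated onto Sabouraud dextrose agar, then dried. Samples in DMSO went into 5-mm wells. Plates were incubated 18 h at 35 °C and inhibition zones were measured. Fluconazole was the standard, with a DMSO solvent control.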

Bacillus cereus [6] = test: Antimicrobial activity against Bacillus cereus 702 Roma at 10 ug after 18 hrs by agar-well diffusion assay; conditions: read-out: IZ; how it was run: as §1
Candida albicans [7] = test: Antimicrobial activity against Candida albicans ATCC 60193 at 5 ug after 18 hrs by agar-well diffusion assay; how it was run: as §3
[8] = tested on: Yersinia pseudotuberculosis; test: Antimicrobial activity against Yersinia pseudotuberculosis ATCC 911 at 10 ug after 18 hrs by agar-well diffusion assay; conditions: ATCC 911, 18 h, read-out: IZ; how it was run: as §2
[9] = tested on: Yersinia pseudotuberculosis; test: Antimicrobial activity against Yersinia pseudotuberculosis ATCC 911 after 18 hrs by agar-well diffusion assay; how it was run: as §2
Staphylococcus aureus [10] = test: Antimicrobial activity against Staphylococcus aureus ATCC […] after 18 hrs by agar-well diffusion assay; how it was run: as §1
Pseudomonas aeruginosa [11] = test: Antimicrobial activity against Pseudomonas aeruginosa ATCC 27853 after 18 hrs by agar-well diffusion assay; how it was run: as §1
Candida tropicalis [12] = test: Antimicrobial activity against Candida tropicalis ATCC 13803 after 18 hrs by agar-well diffusion assay
How it was run: (§4)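 Yeast suspended in Mueller Hinton broth at about 10⁶ cfu/mL and flood-inoculated onto Sabouraud dextrose agar, then dried. Samples dissolved in DMSO were placed in 5 mm wells bored in the agar. After 18 h at 35 °C, the zone of inhibition was measured. Fluconazole was the standard drug, with a DMSO solvent control.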

Candida albicans [13] = test: Antimicrobial activity against Candida albicans ATCC 60193 after 18 hrs by agar-well diffusion assay; how it was run: as §4
Bacillus cereus [14] = test: Antimicrobial activity against Bacillus cereus 702 Roma after 18 hrs by agar-well diffusion assay; how it was run: as §1
Escherichia coli [15] = test: Antimicrobial activity against Escherichia […] after 18 hrs by agar-well diffusion assay; how it was run: as §1
Enterococcus faecalis [16] = test: Antimicrobial activity against Enterococcus faecalis ATCC 29212 after 18 hrs by agar-well diffusion assay; how it was run: as §1

CC1(C)S[C@@H]2[C@H](NC(=O)[C@H](N)c3ccccc3)C(=O)N2[C@H]1C(=O)O [AMPICILLIN]
15 mm: zone of inhibition at 10 µg/disc (Bacillus cereus [6])
inactive: inhibition zone (IZ) (Candida tropicalis [5]) | inhibition zone (IZ) (Candida albicans [7])
10 mm: zone of inhibition at 10 µg/disc (Enterococcus faecalis [3]) | zone of inhibition at 10 µg/disc (Escherichia coli [4])
18 mm: zone of inhibition at 10 µg/disc (Pseudomonas aeruginosa [1]) | zone of inhibition at 10 µg/disc [8]
35 mm: zone of inhibition at 10 µg/disc (Staphylococcus aureus [2])

OC(Cn1cncn1)(Cn1cncn1)c1ccc(F)cc1F [FLUCONAZOLE]
25 mm: zone of inhibition at 5 µg/disc (Candida tropicalis [5]; ATCC 13803, 18 h, read-out: IZ) | zone of inhibition at 5 µg/disc (Candida albicans [7]; ATCC 60193, 18 h, read-out: IZ)

Cc1ccc(-c2nn(Cc3nnc(N(C)c4ccccc4)s3)c(=O)n2N)cc1
inactive: inhibition zone (IZ) [9] | inhibition zone (IZ) (Staphylococcus aureus [10]; ATCC 25923) | inhibition zone (IZ) (Pseudomonas aeruginosa [11]) | inhibition zone (IZ) (Candida albicans [13]) | inhibition zone (IZ) (Escherichia coli [15]) | inhibition zone (IZ) (Enterococcus faecalis [16])
7 mm: inhibition zone (IZ) (Bacillus cereus [14])
6 mm: inhibition zone (IZ) (Candida tropicalis [12])

Cc1ccc(-c2nn(Cc3nnc(Nc4ccccc4)s3)c(=O)n2N)cc1
inactive: inhibition zone (IZ) [9] | inhibition zone (IZ) (Staphylococcus aureus [10]; ATCC 25923) | inhibition zone (IZ) (Pseudomonas aeruginosa [11]) | inhibition zone (IZ) (Candida tropicalis [12]) | inhibition zone (IZ) (Candida albicans [13]) | inhibition zone (IZ) (Bacillus cereus [14]) | inhibition zone (IZ) (Escherichia coli [15]) | inhibition zone (IZ) (Enterococcus faecalis [16])

Cc1ccc(-c2nn(Cc3nn(CN4CCN(C)CC4)c(=S)n3-c3ccc(F)cc3)c(=O)n2/N=C/c2ccc(F)cc2)cc1
8 mm: inhibition zone (IZ) (Bacillus cereus [14])
inactive: inhibition zone (IZ) [9] | inhibition zone (IZ) (Staphylococcus aureus [10]; ATCC 25923) | inhibition zone (IZ) (Pseudomonas aeruginosa [11]) | inhibition zone (IZ) (Candida tropicalis [12]) | inhibition zone (IZ) (Candida albicans [13]) | inhibition zone (IZ) (Escherichia coli [15]) | inhibition zone (IZ) (Enterococcus faecalis [16])

Cc1ccc(-c2nn(CC(=O)NNC(=S)Nc3ccccc3)c(=O)n2N)cc1
6 mm: inhibition zone (IZ) (Staphylococcus aureus [10])
inactive: inhibition zone (IZ) [9] | inhibition zone (IZ) (Pseudomonas aeruginosa [11]) | inhibition zone (IZ) (Candida tropicalis [12]) | inhibition zone (IZ) (Candida albicans [13]) | inhibition zone (IZ) (Bacillus cereus [14]) | inhibition zone (IZ) (Escherichia coli [15]) | inhibition zone (IZ) (Enterococcus faecalis [16])
